In general, Ki refers to the dissociation constant of the complex between target and ligand, obtained from inhibition or displacement. Read a low Ki as tighter binding.

SMILES strings stand for the structures. Where only a bound is given, the exact number is not on record here.

Our source for the Ki values is ChEMBL document CHEMBL1145100, “Structure-activity relationship of imidazo[1,2-a]pyridines as ligands for detecting beta-amyloid plaques in the brain” (J Med Chem, 2003).

The target in the test is Amyloid-beta precursor protein (Homo sapiens, UniProt P05067). Put plainly: Inhibition constant against [125I]-7 (TZDM) binding to Amyloid beta 1-40 aggregates. The essentials: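 Abeta40 peptide aggregated at 0.5 mg/mL in pH 7.4 buffer (10 mM sodium phosphate, 1 mM EDTA), 37 °C for 36-42 h with shaking. Competition in 1 mL of 40% EtOH: fibrils 10-50 nM final, radiotracer 0.05 nM, inhibitors 10^-5 to 10^-10 M. Nonspecific binding with 2 µM thioflavin-T. Incubated 3 h at room temperature, then GF/B filtration with 10% ethanol washes and gamma counting. Ki from nonlinear regression.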
Amyloid-beta precursor protein, sequence (P05067 whole entry): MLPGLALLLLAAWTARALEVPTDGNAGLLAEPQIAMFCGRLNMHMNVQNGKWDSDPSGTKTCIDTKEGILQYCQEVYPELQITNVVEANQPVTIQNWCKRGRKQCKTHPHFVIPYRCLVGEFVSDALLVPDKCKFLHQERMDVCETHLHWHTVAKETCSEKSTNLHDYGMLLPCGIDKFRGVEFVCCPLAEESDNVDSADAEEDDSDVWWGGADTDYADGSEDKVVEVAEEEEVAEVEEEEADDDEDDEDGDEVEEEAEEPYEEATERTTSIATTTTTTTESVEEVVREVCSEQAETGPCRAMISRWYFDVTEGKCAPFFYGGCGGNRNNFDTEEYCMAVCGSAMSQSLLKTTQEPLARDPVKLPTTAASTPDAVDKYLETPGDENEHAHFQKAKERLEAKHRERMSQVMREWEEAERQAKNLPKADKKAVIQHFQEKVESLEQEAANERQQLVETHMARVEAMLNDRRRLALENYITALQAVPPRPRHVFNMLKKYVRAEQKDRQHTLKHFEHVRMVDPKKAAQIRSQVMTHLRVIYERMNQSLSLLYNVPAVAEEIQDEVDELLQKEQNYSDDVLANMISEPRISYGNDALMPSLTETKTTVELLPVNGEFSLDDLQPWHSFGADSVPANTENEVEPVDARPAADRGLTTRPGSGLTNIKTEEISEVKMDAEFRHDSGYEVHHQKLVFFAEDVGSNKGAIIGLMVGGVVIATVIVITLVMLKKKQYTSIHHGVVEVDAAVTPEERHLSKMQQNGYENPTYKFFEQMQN

`CN(C)c1ccc(-c2nc3ccccn3c2I)cc1` came in with a Ki greater than 2 µM.
